High-throughput results from PubChem BioAssay.
Hits are enriched below; roughly 2.9% of the tested compounds scored in any of these assays.
S100A4 MyoIIA: inhibitors of S100A4-myosin IIA peptide binding, primary screen, biochemical, fluorescence polarization, TAMRA-MyoIIA peptide; inhibition, % at 10.7 µM; Protein S100-A4 (Homo sapiens), P26447; AID 652163, 2013; 0.14% of 360,000 active;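 active = mean inhibition of at least 70% across replicates, with every replicate also reaching that level; inconclusive = mean inhibition reaches 70% but some replicates fall short; inactive = mean inhibition below 70%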
Target sequence (P26447 whole entry, looked up): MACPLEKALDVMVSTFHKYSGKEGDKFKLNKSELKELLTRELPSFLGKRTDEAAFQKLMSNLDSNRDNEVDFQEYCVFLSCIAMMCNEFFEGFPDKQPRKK
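Test system – S100A4 monomer (human) · Compound – single-point compound testing · Schedule – 5 min incubation before reading · Probe or stimulus – TAMRA-labelled myosin IIA heavy-chain peptide probe, 5 nM · Benchmarks – neutral control DMSO, positive control TFP · Medium – Calcium-containing HEPES buffer, pH 7.2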
DENV2 CPE: inhibitors of DENV2 cytopathic effect, primary screen, cell-based, plate reader, single concentration. DENV2-infected cells, cytopathic effect rescue. 1.7% of 350,000 active. CPE inhibition, % at 9.99 µM; in the data active = CPE inhibition above about 20%, passing the limit was not always enough; inconclusive = no clear call, values can overlap the other calls; tested in BHK-21 cells;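 also: 0% = median of neutral control wells and 100% = median of positive control wells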
SIRT5 inh: SIRT5 desuccinylase inhibitors, primary screen, biochemical, fluorescence imaging, single point, set 5. NAD-dependent protein deacylase sirtuin-5, mitochondrial (Homo sapiens), Q9NXA8. Purified SirT5, succinyl-peptide AMC, trypsin-coupled fluorescence. inhibition, % at 15 µM. 1.1% of 330,000 active. AID 652115, 2013; in the data active = inhibition above about 15%; inconclusive = no clear call, values can overlap the other calls
Target sequence (Q9NXA8 whole entry, looked up): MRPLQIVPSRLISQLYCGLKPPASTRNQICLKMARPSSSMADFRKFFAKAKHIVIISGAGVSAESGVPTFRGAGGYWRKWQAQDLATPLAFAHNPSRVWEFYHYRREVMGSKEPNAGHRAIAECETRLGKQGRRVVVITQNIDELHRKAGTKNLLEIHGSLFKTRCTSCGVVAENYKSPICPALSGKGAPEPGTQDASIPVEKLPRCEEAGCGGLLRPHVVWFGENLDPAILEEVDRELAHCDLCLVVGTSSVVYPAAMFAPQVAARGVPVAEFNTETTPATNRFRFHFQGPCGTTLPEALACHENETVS
CAL PDZ FP-1: CAL PDZ peptide-binding inhibitors, primary screen, biochemical, fluorescence polarization, Cer-tagged CAL PDZ, HTS; AID 504414, 2011; inhibition, % at 20 µM; 0.02% of 330,000 active; purified CAL PDZ, TMR-peptide fluorescence polarization, 1 h;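 active = highest replicate inhibition of at least 40%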;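 also: plate controls were DMSO neutral control wells for no effect and unlabeled competitor peptide control wells for full effect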
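System: purified tagged CAL PDZ domain construct (CerCALP). Schedule: 1 h incubation at room temperature before polarization reading. Medium: 25 mM sodium phosphate pH 7.4, 150 mM NaCl, TCEP, IgG, Thesit. Read-out: percent inhibition from loss of millipolarization. Measured by: FP readout, S and P plane fluorescence. Probe or stimulus: fluorescent TMR peptide probe.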
CAL PDZ FP-2: untagged CAL PDZ binding inhibitors, primary screen, biochemical, fluorescence polarization, HTS; Golgi-associated PDZ and coiled-coil motif-containing protein (Homo sapiens), Q9HD26; purified CAL PDZ, TMR-peptide fluorescence polarization, 1 h; inhibition, % at 24.9 µM; 0.92% of 300,000 active;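 active = mean inhibition of at least 30% with at least half of replicates also reaching 30%; inconclusive = no clear call, values can overlap the other calls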;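 also: 0% = DMSO neutral control and 100% = excess unlabeled competitor peptide PRC23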
ERAP1 HTS inh: human ERAP1 aminopeptidase inhibitors, primary screen, biochemical, single point, plate reader; recombinant ERAP1, Leu-AMC fluorescence, 60 min; Endoplasmic reticulum aminopeptidase 1 (Homo sapiens), Q9NZ08; AID 652197, 2013; inhibition, % at 10.7 µM; 0.15% of 340,000 active;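 active = mean replicate inhibition of at least 30%, or all replicates individually reaching that 30% level; inactive = mean below 30% and not every replicate reaching it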;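 also: 0% = neutral control wells and 100% = L-leucinethiol positive control wells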
* = called active by the depositor; ? = inconclusive; . = not tested or not shown; + = active, no number; ! = not confirmed by another sample.

SMILES	S100A4 MyoIIA	DENV2 CPE	SIRT5 inh	CAL PDZ FP-1	CAL PDZ FP-2	ERAP1 HTS inh
C[C@H]1CN([C@@H](C)CO)C(=O)c2cccc(NC(=O)Nc3cccc4ccccc34)c2O[C@H]1CN(C)C(=O)Nc1cccc2ccccc12	4	0	2	.	.	0
CSc1ccccc1NC(=O)CN1CCN(S(=O)(=O)c2ccccc2[N+](=O)[O-])CC1	-10	-1	-5	-1	+	-3
COc1cccc(NC(=O)N[C@@H]2C=C[C@@H](CC(=O)Nc3ccccc3)O[C@@H]2CO)c1	4	-2	-3	.	.	-3
C[C@@H]1CN([C@H](C)CO)C(=O)c2cc(NS(=O)(=O)c3ccccc3)ccc2O[C@@H](C)CCCCO[C@@H]1CN(C)Cc1ccc(C(=O)O)cc1	.	5	.	.	.	.
O=C(CC(F)(F)F)N1C[C@H]2[C@@H](c3ccccc31)[C@@H](CO)N2C(=O)Cc1ccccc1	-8	-10	-1	.	.	3
COc1ccc(NC(=S)Nc2cccc(Cl)c2)cc1OC	4	0	112*	-2	-4	-1
CO[C@H]1CN(C)C(=O)c2cc(NC(=O)C3CC3)ccc2OC[C@H](C)N(C(=O)C2CCCCC2)C[C@@H]1C	-3	-1	-2	.	.	-3
O=C(Nc1cc(F)ccc1F)N1[C@@H]2CNC[C@H]1C2c1ccc(-c2ccc(F)cc2)cc1 (some centres undefined)	-16	-3	6	.	.	-3
C[C@@H]1CN([C@H](C)CO)C(=O)Cc2cc(NC(=O)CCN3CCOCC3)ccc2O[C@@H]1CN(C)Cc1ccncc1	14	-3	-7	.	.	0
COc1ccc(C(=O)Nc2ccc3c(c2)C(=O)N(C)C[C@@H](OC)[C@@H](C)CN(C)[C@H](C)CO3)cc1	-9	12	2	.	.	4
CN(C)c1ccc(/C=N/NC(=O)c2nnn(-c3nonc3N)c2CN(C)c2ccccc2)cc1	-2	7	17*	-2	-4	1
CCC(=O)Nc1cccc(NC(=O)c2ccc3c(c2)OCO3)c1	.	.	.	-1	50*	.
Cc1ccccc1C(=O)c1ccccc1C(=O)c1ccccc1	9	13	.	0	86*	2
CNC[C@@H]1Oc2ccc(NS(=O)(=O)c3ccc(Cl)cc3)cc2CC(=O)N([C@H](C)CO)C[C@@H]1C	-1	-4	-2	.	.	-1
Nc1sc(-c2ccccc2)cc1C(=O)NCCN1CCOCC1	3	26*	-1	.	.	-2
O=C(NNC(=O)C1CCC1)c1ccc(Br)cc1	-22	-2	-1	0	50*	2
CC(C)(CNC(=O)c1cccc(S(=O)(=O)NCc2ccccc2)c1)N1CCOCC1	0	0	-2	-3	-4	-2
COC(=O)C1=C(C)N(Cc2ccco2)C(=O)N[C@@H]1c1ccco1	-2	60*	3	0	-4	-4
COc1cccc(-c2ccc(C3[C@@H]4CN(S(=O)(=O)c5cn(C)cn5)C[C@H]3N4)cc2)c1 (some centres undefined)	.	131*!	.	.	.	.
Nc1ccn([C@@H]2O[C@H](C(=O)NCCc3ccc(F)cc3)[C@@H](O)[C@H]2O)c(=O)n1	1	87*	-2	.	.	3
O=C(NNC(=O)C1CCCCC1)c1ccc(Br)cc1	0	7	-3	-1	3	3
O=c1[nH]c(=O)c2[nH]c(=S)n(-c3ccccc3)c2[nH]1	1	3	-6	-1	-2	37*
O=C(NCCc1csc(-c2cccnc2)n1)c1ccccc1Br	-22	-1	15*	-1	-2	0
CO[C@@H]1CN(C)C(=O)c2cc(NC(=O)Nc3ccc(Cl)cc3)ccc2OC[C@H](C)N(C)C[C@@H]1C	6	-3	-5	.	.	2
CC(=O)N(C)C[C@H]1Oc2cc(-c3cncnc3)ccc2S(=O)(=O)N([C@H](C)CO)C[C@@H]1C	9	12	1	.	.	1
SMILES	S100A4 MyoIIA	DENV2 CPE	SIRT5 inh	CAL PDZ FP-1	CAL PDZ FP-2	ERAP1 HTS inh
CCCNC(=O)[C@H]1[C@H](CO)[C@H]2Cn3c(ccc(/C=C/c4ccccc4)c3=O)[C@@H]1N2C(=O)C1CCC1	-8	0	-104	.	.	-1
Cc1ccc(S(=O)(=O)Nc2ccc3c(c2)C(=O)N([C@H](C)CO)C[C@@H](C)[C@H](CN(C)Cc2ccc(C(F)(F)F)cc2)OCCCC[C@@H](C)O3)cc1	58	-28	10	.	.	1
CC1NC2(C(=O)N(Cc3ccccc3)c3ccccc32)C2C(=O)N(c3ccccc3)C(=O)C12 (centres undefined)	86*	3	-5	-1	0	3
CO[C@@H]1CN(C)C(=O)c2ccc(NC(=O)Nc3c(C)noc3C)cc2OC[C@@H](C)N(CCC(F)(F)F)C[C@H]1C	-1	-2	8	.	.	2
Cn1cc(Br)c(C(=O)Nc2c(F)c(F)c(F)c(F)c2F)n1	-29	-3	21*	0	-5	0
Cc1ccc2ncccc2c1	-4	55*	.	0	-6	-2
Cc1cc(C(=O)N[C@@H](c2ccccc2)[C@]2(C)C[C@H]2[C@@H](C)C(=O)Nc2ccc3ccccc3c2)no1	-8	77*	.	-1	0	-3
C[C@H](CO)N1C[C@H](C)[C@@H](CN(C)Cc2ccc(Cl)c(Cl)c2)OCCCC[C@H](C)Oc2ccc(NC(=O)Nc3cccc4ccccc34)cc2C1=O	3	33*	2	.	.	0
Cc1csc(=O)n1CC(=O)OCc1nnc(-c2ccccc2)o1	3	13	5	0	-2	3
COc1cc(CC(=O)NC2CCCc3ccccc32)cc(OC)c1OC (centres undefined)	-2	0	0	-1	43*	0
COc1ccc(S(=O)(=O)N(C)C[C@H]2Oc3ccc(NC(=O)Nc4ccc(F)cc4)cc3C(=O)N([C@H](C)CO)C[C@H]2C)cc1	-8	-6	21*	.	.	2
COc1ccccc1CN1C[C@H](C)[C@H](OC)CN(C)C(=O)c2ccc(NC(C)=O)cc2OC[C@H]1C	-20	43*	1	.	.	3
CCN(CC)S(=O)(=O)c1ccc(NC(=O)COC(=O)CNC(=O)C2CCCCC2)cc1	0	63*	-2	-1	1	4
COc1ccc(NC(=O)N(C)C[C@H]2OCCCC[C@H](C)Oc3ccc(NS(=O)(=O)c4cn(C)cn4)cc3C(=O)N([C@@H](C)CO)C[C@H]2C)cc1	-3	?	-2	.	.	0
C/C=C/c1cnc2c(c1)C(=O)N([C@@H](C)CO)C[C@@H](C)[C@H](CN(C)Cc1ccc3c(c1)OCO3)O2	1	-2	-22	.	.	-3
